Data on 3 molecules can be found in PMC11212574 (Emerging Microbes & Infections, 2024).

Common to all, as to format: cell-based
The test system of data set [1] is Hsp27/hnRNP A1 relocalization. As to conditions: for redistribution of Hsp27 and hnRNP A1 in EV-A71-infected RD cells: peptide 25 μM for 2 h, then EV-A71 MOI 40 for 6 h (Fig 7C-E, S7C-E). The essentials: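 RD cells on coverslips were pretreated 2 h with the test compound, then infected with EV-A71 at MOI 40 for 6 h. Cells were fixed in 4% paraformaldehyde for 20 min, permeabilised in 0.5% Triton X-100 for 15 min and blocked in 5% BSA for 2 h. They were stained with anti-Hsp27/anti-hnRNP A1 and Alexa Fluor 488/594 secondaries, with DAPI or Hoechst nuclei, and imaged by confocal. M1 coefficient gave overlap with nuclear stain.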

Data set [2] has as its system EV-A71. The experiment in a line: Viral RNA by RT-qPCR. The settings on record: HEK 293T cells, 8 μM SB203580 2 h before EV-A71 infection for 9 h (Fig 6C).
A further data set relates to Hsp27 phosphorylation. The experiment in a line: Western blot of Hsp27 phosphorylation. The settings on record: SB203580 0.25-8 µM for 2 h, then EV-A71 MOI 10 for 6 h, RD cells (Fig 1A). The essentials:
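RD cells were pre-treated 2 h with test peptide or small-molecule test compound (0–8 µM), then infected with EV-A71 at MOI 10 for 6 h. Cells were lysed in NP-40 buffer, assayed by Bradford, and 20 μg protein was run on 12% SDS-PAGE/PVDF. Blots were probed with phospho-Ser15/78/82 Hsp27 antibodies and HRP secondaries (1 h) and read by chemiluminescence. Loading controls were GAPDH for the compound and β-actin for peptides; peptide blots were quantified by densitometry.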
In general terms: A western blot detects proteins with antibodies after separation by electrophoresis.

The test system of data set [3] is Hsp27 nuclear translocation / hnRNP A1 cytosol translocation. The experiment in a line: Nuclear/cytosol fraction assay upon EV-A71 infection. As to conditions: 0, 2, 4, 8 µM for 2 h, then EV-A71 MOI 10 for 6 h, RD cells (Fig 1C). The essentials:
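RD cells were pretreated 2 h with the test compound (0–8 µM), then infected with EV-A71 at MOI 10 for 6 h. Cells were PBS-washed, scraped and pelleted. Cytoplasmic extract was taken on ice as the supernatant after 16,000 xg for 5 min. Nuclear extract was the supernatant after 16,000 xg for 10 min at 4°C. Both were analysed by western blot, with Lamin B1 as nuclear and GAPDH as cytosolic control.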

The subject of a further data set is RD cells. Put plainly: CCK-8 assay. As to conditions: peptide treatment for 2 days, CCK-8 (Fig S7B). The method, boiled down:
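RD cells were seeded at 1 × 10^4/well and held 1 day at 5% CO2. They were then exposed to the test peptide for 2 days. CCK-8 reagent was added with medium and incubated 1 h at 37°C, and OD was read at 450 nm.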
In general terms: Tetrazolium dyes change colour on reduction, which living cells bring about.

For data set [4], the system named is EV-A71. The experiment in a line: Virus titration. As to conditions: RD cells, peptide 25 μM for 2 h, EV-A71 MOI 0.1 for 24 h (Fig S8G). The method, boiled down:
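RD cells were pretreated 2 h with the test peptide, then infected with EV-A71. Supernatants were serially diluted 10-fold and added in quintuplicate to RD cells seeded 24 h earlier. TCID50 was calculated by the Kärber method after 120 h of infection.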

For the next data set, the system named is EV-A71 VP1. The experiment in a line: EV-A71 VP1 protein level by western blot with densitometry. The settings on record: RD cells, peptide for 2 h, EV-A71 MOI 1 for 9 h (Fig S8E). The essentials: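 RD cells were pretreated 2 h with the test peptide, then infected with EV-A71 (SHZH98 strain). Lysis was in NP-40 buffer, with protein measured by Bradford assay. 20 μg protein was run on 12% SDS-PAGE and transferred to PVDF. HRP secondary antibodies were applied for 1 h, with chemiluminescent detection. VP1 bands were quantified by densitometry against the respective untreated control.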

Regarding `C[S+]([O-])c1ccc(-c2nc(-c3ccncc3)c(-c3ccc(F)cc3)[nH]2)cc1` (stereo not drawn) [SB203580], the “nuclear Hsp27 level upon EV-A71 infection” value in data set [1] (2 µM for 2 h, then EV-A71 MOI 40 for 6 h, RD cells (Fig 1B)) is recorded as “markedly reduced nuclear Hsp27 level”. Moreover, the “nuclear relocation of Hsp27 upon EV-A71 infection” value in data set [1] (4 µM for 2 h, then EV-A71 MOI 40 for 6 h, RD cells (Fig 1B)) is given as “further blocked to an invisible level”. In the data set with EV-A71 [2], the “effect on viral RNA level in Hsp27 S78A- and Hsp27 S78D-expressing cells” value is “no obvious effects”. Moreover, the “Hsp27 phosphorylation level at Ser15 and Ser82” value in the data set on Hsp27 phosphorylation is recorded as “slightly decreased”. In addition, in data set [3], the “cytosol translocation of hnRNP A1 (nuclear/cytosol fraction)” value is “inhibited the cytosol translocation of hnRNP A1 in a dose-dependent manner” and the “nuclear translocation of Hsp27 (nuclear/cytosol fraction)” value is “suppress the nuclear translocation of Hsp27 in a dose-dependent manner”.
Regarding RKKRRQRRR-AYSRAAAAQLSS [S78-3A], the “redistribution of Hsp27 and hnRNP A1 in EV-A71-infected RD cells” value in data set [1] was “partially suppressed”. Besides, the “CC50 (in words)” value in the data set with RD cells is “high CC50”. Moreover, in the data set on EV-A71 [4], the “effect on viral titre (in words)” value is “only mildly decreased”.
RKKRRQRRR-YSREANQPKPSPKRESGEE [NC]: in data set [1], the “redistribution of Hsp27 and hnRNP A1 in EV-A71-infected RD cells” value is “did not affect”. For the same molecule, the “effect on VP1 level (in words)” value in the data set on EV-A71 VP1 is “no effect”. Moreover, the “CC50 (in words)” value with RD cells is on record as “high CC50”.
